ChEMBL document CHEMBL1255328, “Transcriptional and translational control of the mlr operon, which confers resistance to seven classes of protein synthesis inhibitors” (2008)
Converted amounts (≈) assume the structure as drawn.

Legend:
Staphylococcus aureus [1] = experiment: Antimicrobial activity against methicillin-resistant Staphylococcus aureus CM05 by broth microdilution method; format: functional
Summary of the method: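 Clinical MRSA strain CM05. MICs determined by broth microdilution following accepted recommendations.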

Staphylococcus aureus [2] = experiment: Antimicrobial activity against Staphylococcus aureus RN4220 harboring plasmid MS2 by broth microdilution method; format: functional
Summary of the method: (§1)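 S. aureus RN4220 carrying the relevant shuttle plasmid, introduced by electroporation and selected on LB agar with 10 µg/ml chloramphenicol. MICs by broth microdilution per accepted recommendations. Disk diffusion: ca. 10^7 cells in 4 ml 0.6% soft agar over 1.5% LB agar with 10 µg/ml chloramphenicol. Paper disks (5 mm) held 20 µg erythromycin or 30 µg florfenicol. Plates incubated overnight at 37°C and photographed.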

Staphylococcus aureus [3] = experiment: Antimicrobial activity against Staphylococcus aureus RN4220 harboring erm(B) and cfr gene by broth microdilution method
Staphylococcus aureus [4] = experiment: Antimicrobial activity against erm(B) and cfr-deficient Staphylococcus aureus RN4220 harboring plasmid LI50 by broth microdilution method
Staphylococcus aureus [5] = experiment: Antimicrobial activity against Staphylococcus aureus RN4220 harboring plasmid LI50 by broth microdilution method; format: functional; summary of the method: as §1
Staphylococcus aureus [6] = experiment: Antimicrobial activity against erm(B)-deficient Staphylococcus aureus RN4220 harboring cfr gene by broth microdilution method; format: functional; summary of the method: as §1
Staphylococcus aureus [7] = experiment: Antimicrobial activity against cfr-deficient Staphylococcus aureus RN4220 harboring erm(B) gene by broth microdilution method; format: functional; summary of the method: as §1
Staphylococcus aureus [8] = experiment: Antimicrobial activity against Staphylococcus aureus RN4220 harboring cfr gene with mutagenized second codon CAG; format: functional; summary of the method: as §1
Staphylococcus aureus [9] = experiment: Antimicrobial activity against Staphylococcus aureus RN4220 harboring erm(B) promoter-deficient plasmid MS2 by broth microdilution method
Staphylococcus aureus [10] = experiment: Antimicrobial activity against methicillin-resistant Staphylococcus aureus RN4220 harboring erm(B) and cfr gene assessed as modification of A2503 site in 23S rRNA; format: functional
Staphylococcus aureus [11] = experiment: Antimicrobial activity against methicillin-resistant Staphylococcus aureus RN4220 harboring erm(B) and cfr gene assessed as modification of A2058 site in 23S rRNA; format: functional
Staphylococcus aureus [12] = experiment: Antimicrobial activity against Staphylococcus aureus RN4220 harboring cfr gene with mutagenized first codon CAG; format: functional; summary of the method: as §1
Staphylococcus aureus [13] = experiment: Antimicrobial activity against methicillin-resistant Staphylococcus aureus CM05 assessed as modification of A2503 site in 23S rRNA; format: functional
Staphylococcus aureus [14] = experiment: Antimicrobial activity against methicillin-resistant Staphylococcus aureus CM05 assessed as modification of A2058 site in 23S rRNA; format: functional

Compound	MIC (Staphylococcus aureus [1]) [µg/mL]	MIC (Staphylococcus aureus [2]) [µg/mL]	MIC (Staphylococcus aureus [3]) [µg/mL]	MIC (Staphylococcus aureus [4]) [µg/mL]	MIC (Staphylococcus aureus [5]) [µg/mL]	MIC (Staphylococcus aureus [6]) [µg/mL]	MIC (Staphylococcus aureus [7]) [µg/mL]	MIC (Staphylococcus aureus [8]) [µg/mL]	MIC (Staphylococcus aureus [9]) [µg/mL]	Activity (Staphylococcus aureus [10]) [%]	Activity (Staphylococcus aureus [11]) [%]	MIC (Staphylococcus aureus [12]) [µg/mL]	Activity (Staphylococcus aureus [13]) [%]	Activity (Staphylococcus aureus [14]) [%]
O=C(N[C@H](CO)[C@H](O)c1ccc([N+](=O)[O-])cc1)C(Cl)Cl [CHLORAMPHENICOL]	64 (≈ 198 µM)													
CCC[C@@H]1C[C@@H](C(=O)N[C@@H]([C@H]2O[C@H](SC)[C@H](O)[C@@H](O)[C@H]2O)[C@H](C)Cl)N(C)C1 [CLINDAMYCIN]	> 1020	> 1020	> 1020	< 1	< 1	1020 (≈ 2410 µM)	> 1020							
CC[C@H]1OC(=O)[C@H](C)[C@@H](O[C@H]2C[C@@](C)(OC)[C@@H](O)[C@H](C)O2)[C@H](C)[C@@H](O[C@@H]2O[C@H](C)C[C@H](N(C)C)[C@H]2O)[C@](C)(O)C[C@@H](C)C(=O)[C@H](C)[C@@H](O)[C@]1(C)O [ERYTHROMYCIN]	> 1020	> 1020	> 1020	0.5 (≈ 0.681 µM)	0.5 (≈ 0.681 µM)			> 1020	0.5 (≈ 0.681 µM)	11	23	> 1020	27	35
CS(=O)(=O)c1ccc([C@@H](O)[C@@H](CF)NC(=O)C(Cl)Cl)cc1 [FLORFENICOL]		128 (≈ 357 µM)	128 (≈ 357 µM)	4 (≈ 11.2 µM)	4 (≈ 11.2 µM)			4 (≈ 11.2 µM)	4 (≈ 11.2 µM)	16	20	128 (≈ 357 µM)	20	32
CO[C@@H]1[C@@H](O[C@@H]2O[C@H](C)[C@@H](O[C@H]3C[C@@](C)(O)[C@@H](OC(=O)CC(C)C)[C@H](C)O3)[C@H](N(C)C)[C@H]2O)[C@@H](CC=O)C[C@@H](C)[C@@H](O)/C=C/C=C/C[C@@H](C)OC(=O)C[C@H]1OC(C)=O [JOSAMYCIN]			> 2000	1 (≈ 1.21 µM)		64 (≈ 77.3 µM)	> 2000							
CC(=O)NC[C@H]1CN(c2ccc(N3CCOCC3)c(F)c2)C(=O)O1 [LINEZOLID]	8 (≈ 23.7 µM)													
C=C[C@]1(C)C[C@@H](OC(=O)CSCCN(CC)CC)[C@]2(C)[C@H](C)CC[C@]3(CCC(=O)[C@H]32)[C@@H](C)[C@@H]1O [TIAMULIN]	512 (≈ 1040 µM)	128 (≈ 259 µM)			1 (≈ 2.03 µM)									
CC[C@H]1OC(=O)C[C@@H](O)[C@H](C)[C@@H](O[C@@H]2O[C@H](C)[C@@H](O[C@H]3C[C@@](C)(O)[C@@H](O)[C@H](C)O3)[C@H](N(C)C)[C@H]2O)[C@@H](CC=O)C[C@@H](C)C(=O)/C=C/C(C)=C/[C@@H]1CO[C@@H]1O[C@H](C)[C@@H](O)[C@@H](OC)[C@H]1OC [TYLOSIN]		> 1020	6000 (≈ 6550 µM)	1 (≈ 1.09 µM)	2 (≈ 2.18 µM)	2 (≈ 2.18 µM)	2000 (≈ 2180 µM)							
SPIRAMYCIN						128	> 4000							
